Source: ChEMBL document CHEMBL3271953, “Bridged aminotetralins. 4. Resolution of potent analgesics of the bridged aminotetralin type” (J Med Chem, 1976)
Calls of active or inactive are those of the source.

Legend:
Rattus norvegicus [1] = assay: Analgesic activity in po dosed Charles River rat by tail flick test; format: functional
Outline: (§1)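 D'Amour-Smith rat tail-flick test. Compounds were given ip, im or po, and analgesic ED50 was derived. Doses are expressed as mg of base per kg and given as the hydrochloride or hydrobromide salt or as the free base. Some ED50s rest on two doses only.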

Rattus norvegicus [2] = assay: Analgesic activity in ip dosed Charles River rat by tail flick test; format: functional; outline: as §1
Rattus norvegicus [3] = assay: Analgesic activity in im dosed Charles River rat by tail flick test; format: functional; outline: as §1
Rattus norvegicus [4] = assay: Analgesic activity in Charles River rat at 20 mg/kg, po by tail flick test; format: functional, organism-based; set-up: dose 20 mg/kg
Rattus norvegicus [5] = species on record: Rattus norvegicus; assay: Ratio of morphine ED50 to compound ED50 for analgesic activity in Charles River rat by tail flick test; format: functional
Rattus norvegicus [6] = assay: Ratio of morphine ED50 to compound ED50 for analgesic activity in po dosed Charles River rat by tail flick test; format: functional
[7] = Acute toxicity in po dosed rat; format: organism-based; settings: in vivo
Outline: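 Acute toxicity in rats after oral dosing, expressed as an LD50 in mg/kg.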

Rhesus monkey [8] = assay: Analgesic activity in po dosed monkey assessed as increase in shock threshold; format: functional, organism-based; settings: Macaca mulatta
Rhesus monkey [9] = assay: Analgesic activity in monkey assessed as increase in shock threshold at 0.06 mg/kg, im; format: functional, organism-based; set-up: dose 0.06 mg/kg; settings: Macaca mulatta
Rhesus monkey [10] = assay: Narcotic antagonism activity in morphine-dependent rhesus monkey assessed as precipitation of withdrawal symptoms at 0.5 to 1 mg/kg, im; format: functional, organism-based; settings: Macaca mulatta
Rhesus monkey [11] = assay: Narcotic antagonism activity in morphine-dependent rhesus monkey assessed as precipitation of withdrawal symptoms at 1 mg/kg, im measured for 10 hrs; format: functional, organism-based; set-up: dose 1 mg/kg; settings: Macaca mulatta
[12] = Rattus norvegicus, Charles River, Tail, po, read-out: ED50
[13] = Rattus norvegicus, Charles River, Tail, ip, read-out: ED50
[14] = Rattus norvegicus, Charles River, Tail, im, read-out: ED50

Row | Compound | ED50 (Rattus norvegicus [1]) | ED50 (Rattus norvegicus [2]) | ED50 (Rattus norvegicus [3]) | further results
1 | CC[C@@]12CCCCCC(Cc3ccc(O)cc31)[C@@H]2N (mixture of isomers) | 10 mg/kg | 3.7 mg/kg | 0.25 mg/kg | –
2 | CC[C@@]12CCCCCC(Cc3ccc(OC)cc31)[C@@H]2N.Cl (mixture of isomers) | – | 3.5 mg/kg | 12 mg/kg | –
3 | CC[C@@]12CCCCCC(Cc3ccc(OC)cc31)[C@@H]2N (mixture of isomers) | – | – | – | Activity (Rattus norvegicus [4]): Active
4 | Br.C[C@@]12CCCCCC(Cc3ccc(O)cc31)[C@@H]2N (stereo in doubt; (+)-6) | – | >100 mg/kg | 95 mg/kg | –
5 | COc1ccc2c(c1)[C@@]1(C)CCCCCC(C2)[C@@H]1N.Cl (mixture of isomers) | – | 4.88 mg/kg | – | –
6 | Br.C[C@@]12CCCCCC(Cc3ccc(O)cc31)[C@@H]2N (stereo in doubt; (-)-6) | 2.05 mg/kg | 0.53 mg/kg | 0.12 mg/kg | Ratio ED50 (Rattus norvegicus [5]): <=15; Ratio ED50 (Rattus norvegicus [6]): 8; LD50 [7]: 200 mg/kg
7 | CC[C@@]12CCCCCC(Cc3ccc(O)cc31)[C@@H]2N (stereo in doubt; (+)-2) | 80 mg/kg | 7.5 mg/kg | 2 mg/kg | –
8 | CC[C@@]12CC/C=C\CC(Cc3ccc(OC)cc31)[C@@H]2N.Cl (stereo in doubt; (-)-3) | – | >6.25 mg/kg | – | –
9 | Br.C[C@@]12CCCCCC(Cc3ccc(O)cc31)[C@@H]2N (mixture of isomers) | 10 mg/kg | 1.11 mg/kg | 0.45 mg/kg | –
10 | CC[C@@]12CC/C=C\CC(Cc3ccc(O)cc31)[C@@H]2N.Cl (stereo in doubt; (-)-4) | – | 9 mg/kg | 4 mg/kg | –
11 | C[C@@]12CCCCCC(Cc3ccc(O)cc31)[C@@H]2N (stereo in doubt; (-)-6) | – | – | – | Activity (Rhesus monkey [8]): Dose-dependent effect; Activity (Rhesus monkey [9]): Active; Activity (Rhesus monkey [10]): Active; Activity (Rhesus monkey [11]): Active
12 | CN1CC[C@]23c4c5ccc(O)c4O[C@H]2[C@@H](O)C=C[C@H]3[C@H]1C5 [MORPHINE] | – | – | – | ED50 (Rattus norvegicus [1]; [12]): 15.9 mg/kg; ED50 (Rattus norvegicus [2]; [13]): 4.43 mg/kg; ED50 (Rattus norvegicus [3]; [14]): 1.57 mg/kg
13 | CC[C@@]12CCCCCC(Cc3ccc(OC)cc31)[C@@H]2N.Cl (stereo in doubt; (-)-1) | 7.5 mg/kg | 3.3 mg/kg | 3.5 mg/kg | –
14 | CC[C@@]12CC/C=C\CC(Cc3ccc(O)cc31)[C@@H]2N.Cl (mixture of isomers) | – | 1.75 mg/kg | – | –
15 | COc1ccc2c(c1)[C@@]1(C)CCCCCC(C2)[C@@H]1N.Cl (stereo in doubt; (+)-5) | – | >25 mg/kg | – | –
16 | C[C@@]12CCCCCC(Cc3ccc(OC(=O)C4CC4)cc31)[C@@H]2N.Cl | – | – | – | ED50 (Rattus norvegicus [2]; [13]): 1.5 mg/kg; ED50 (Rattus norvegicus [3]; [14]): 0.45 mg/kg
17 | CC[C@@]12CC/C=C\CC(Cc3ccc(OC)cc31)[C@@H]2N.Cl (mixture of isomers) | – | 4.2 mg/kg | – | –
18 | CC[C@@]12CCCCCC(Cc3ccc(OC)cc31)[C@@H]2N.Cl (stereo in doubt; (+)-1) | 30 mg/kg | 10 mg/kg | 10 mg/kg | –
19 | COc1ccc2c(c1)[C@@]1(C)CCCCCC(C2)[C@@H]1N.Cl (stereo in doubt; (-)-5) | – | 2 mg/kg | – | ED50 (Rattus norvegicus [1]; [12]): 3.5 mg/kg; ED50 (Rattus norvegicus [3]; [14]): 4.5 mg/kg
20 | CC[C@@]12CC/C=C\CC(Cc3ccc(OC)cc31)[C@@H]2N.Cl (stereo in doubt; (+)-3) | – | – | – | ED50 (Rattus norvegicus [2]; [13]): 3.75 mg/kg; ED50 (Rattus norvegicus [3]; [14]): 12.5 mg/kg
21 | CC[C@@]12CC/C=C\CC(Cc3ccc(O)cc31)[C@@H]2N.Cl (stereo in doubt; (+)-4) | – | 0.8 mg/kg | 0.195 mg/kg | ED50 (Rattus norvegicus [1]; [12]): 5 mg/kg; Ratio ED50 (Rattus norvegicus [5]): <=15
22 | CC[C@@]12CCCCCC(Cc3ccc(O)cc31)[C@@H]2N (stereo in doubt; (-)-2) | 3.5 mg/kg | 0.5 mg/kg | 0.1 mg/kg | Ratio ED50 (Rattus norvegicus [5]): <=15
